Experimental data: ChEMBL document CHEMBL1165943, “Design and synthesis of new anticancer pyrimidines with multiple-kinase inhibitory effect” (Bioorg Med Chem, 2010)
pIC50: −log10 of the molar value.

Columns and labels:
[1] = Cytotoxicity against human […] cells assessed as cell growth at 10 uM; type: functional; settings: Homo sapiens, RPMI8266; read-out: Activity
In short: (§1)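 Single-dose screen at 10 μM across the 60-cell-line panel. Cells grown in RPMI 1640 with 5% FBS and 2 mM L-glutamine, seeded at 5,000–40,000 cells/well according to doubling time, and treated 24 h later. Exposure lasted 48 h at 37 °C, 5% CO₂. Adherent cells were fixed with cold TCA, suspension cells were fixed settled, and both were stained with SRB and read at 515 nm. Growth % was recorded, with inhibition % = 100 − growth %.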

CAKI-1 = test: Cytotoxicity against human Caki1 cells assessed as cell growth at 10 uM; type: functional; settings: Homo sapiens, CAKI-1; read-out: Activity
In short: (§2)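 Single-concentration screen at 10 μM across the 60-cell-line panel (nine tissue types); growth percentage recorded per cell line, with inhibition taken as 100 minus growth percentage.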

MDA-MB-468 [2] = test: Cytotoxicity against human MDA-MB-468 cells assessed as cell growth at 0.01 uM after 48 hrs by sulforhodamine B assay; type: functional; settings: MDA-MB-468, 48 h, read-out: Activity
CCRF-CEM = test: Cytotoxicity against human CCRF-CEM cells assessed as cell growth at 10 uM; type: functional; settings: Homo sapiens, CCRF-CEM; read-out: Activity; in short: as §2
DU-145 [3] = test: Cytotoxicity against human DU145 cells assessed as cell growth at 0.01 uM after 48 hrs by sulforhodamine B assay; type: functional; settings: DU-145, 48 h, read-out: Activity
SK-MEL-28 = test: Cytotoxicity against human SK-MEL-28 cells assessed as cell growth at 10 uM; type: functional; settings: Homo sapiens, SK-MEL-28; read-out: Activity; in short: as §1
RXF 393 = test: Cytotoxicity against human RXF393 cells assessed as cell growth at 10 uM; type: functional; settings: Homo sapiens, RXF 393; read-out: Activity; in short: as §1
NCI-H522 = test: Cytotoxicity against human NCI-H522 cells assessed as cell growth at 10 uM; type: functional; settings: Homo sapiens, NCI-H522; read-out: Activity; in short: as §1
M14 = test: Cytotoxicity against human M14 cells assessed as cell growth at 10 uM; type: functional; settings: Homo sapiens, M14; read-out: Activity; in short: as §1
LOX IMVI = test: Cytotoxicity against human LOXIMVI cells assessed as cell growth at 10 uM; type: functional; settings: Homo sapiens, LOX IMVI; read-out: Activity; in short: as §1
U-251 = test: Cytotoxicity against human U251 cells assessed as cell growth at 10 uM; type: functional; settings: Homo sapiens, U-251; read-out: Activity; in short: as §1
ACHN = test: Cytotoxicity against human ACHN cells assessed as cell growth at 10 uM; type: functional; settings: Homo sapiens, ACHN; read-out: Activity; in short: as §2
NCI-H460 = test: Cytotoxicity against human NCI-H460 cells assessed as cell growth at 0.01 uM after 48 hrs by sulforhodamine B assay; type: functional; settings: NCI-H460, 48 h, read-out: Activity
SNB-75 [4] = test: Cytotoxicity against human SNB75 cells assessed as cell growth at 100 nM after 48 hrs by sulforhodamine B assay; type: functional; settings: SNB-75, 48 h, read-out: Activity
SR = test: Cytotoxicity against human SR cells assessed as cell growth at 10 uM; type: functional; settings: Homo sapiens, SR; read-out: Activity; in short: as §1
HOP-92 = test: Cytotoxicity against human HOP92 cells assessed as cell growth at 10 uM; type: functional; settings: Homo sapiens, HOP-92; read-out: Activity; in short: as §2
SF-539 = test: Cytotoxicity against human SF539 cells assessed as cell growth at 10 uM; type: functional; settings: Homo sapiens, SF-539; read-out: Activity; in short: as §1
KM12 = test: Cytotoxicity against human KM12 cells assessed as cell growth at 1 uM after 48 hrs by sulforhodamine B assay; type: functional; settings: KM12, 48 h, read-out: Activity
HCT-116 = test: Cytotoxicity against human HCT116 cells assessed as cell growth at 10 uM after 48 hrs by sulforhodamine B assay; type: functional; settings: HCT-116, 48 h, read-out: Activity
SF-268 = test: Cytotoxicity against human SF268 cells assessed as cell growth at 1 uM after 48 hrs by sulforhodamine B assay; type: functional; settings: SF-268, 48 h, read-out: Activity
SF-295 = test: Cytotoxicity against human SF295 cells assessed as cell growth at 10 uM; type: functional; settings: Homo sapiens, SF-295; read-out: Activity; in short: as §1
HL-60(TB) = test: Cytotoxicity against human HL-60(TB) cells assessed as cell growth at 10 uM; type: functional; settings: Homo sapiens, HL-60; read-out: Activity
In short: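 Single-concentration 10 µM screen of HL-60(TB) within the 60-line panel, grown in RPMI 1640 with 5% FBS. The drug from DMSO stock is incubated 48 h at 37 °C, settled cells are TCA-fixed and SRB-stained, and absorbance is read at 515 nm. Percent growth is reported, and inhibition % is taken as 100 minus growth %.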

SNB-75 [5] = test: Cytotoxicity against human SNB75 cells assessed as cell growth at 10 uM; type: functional; settings: Homo sapiens, SNB-75; read-out: Activity; in short: as §1
MOLT-4 = test: Cytotoxicity against human MOLT4 cells assessed as cell growth at 10 uM; type: functional; settings: Homo sapiens, MOLT-4; read-out: Activity; in short: as §1
MDA-MB-435 = test: Cytotoxicity against human MDA-MB-435 cells assessed as cell growth at 10 uM; type: functional; settings: read-out: Activity; in short: as §1
MDA-MB-468 [6] = test: Growth inhibition of human MDA-MB-468 cells after 48 hrs by sulforhodamine B assay; type: functional, cell-based; settings: MDA-MB-468, 48 h
In short: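 Cells grown in RPMI 1640 with 5% FBS and 2 mM L-glutamine, seeded at 5,000–40,000 cells/well according to doubling time. After 24 h, time-zero plates are TCA-fixed. Five concentrations (10-fold or ½log dilutions, DMSO stocks) are applied for 48 h at 37 °C, 5% CO₂. Cells are TCA-fixed, SRB-stained and read at 515 nm. IC₅₀ is taken from [(Ti−Tz)/(C−Tz)]×100 = 50.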

[7] = Cytotoxicity against human Hs 578T cells assessed as cell growth at 10 uM; type: functional; settings: read-out: Activity; in short: as §2
SNB-75 [8] = test: Cytotoxicity against human SNB75 cells assessed as cell growth at 1 uM after 48 hrs by sulforhodamine B assay; type: functional; settings: SNB-75, 48 h, read-out: Activity
DU-145 [9] = test: Cytotoxicity against human DU145 cells assessed as cell growth at 10 uM; type: functional; settings: Homo sapiens, DU-145; read-out: Activity; in short: as §2
SN12C = test: Cytotoxicity against human SN12C cells assessed as cell growth at 10 uM; type: functional; settings: Homo sapiens, SN12C; read-out: Activity; in short: as §1
SNB-19 = test: Cytotoxicity against human SNB19 cells assessed as cell growth at 10 uM; type: functional; settings: read-out: Activity; in short: as §1
A549 = test: Cytotoxicity against human A549 cells assessed as cell growth at 10 uM; type: functional; settings: Homo sapiens, A549; read-out: Activity; in short: as §2

| Structure (SMILES) | growth at 10 µM [1] | growth at 10 µM (CAKI-1) | growth at 0.01 µM (MDA-MB-468 [2]) | growth at 10 µM (CCRF-CEM) | growth at 0.01 µM (DU-145 [3]) | growth at 10 µM (SK-MEL-28) | growth at 10 µM (RXF 393) | growth at 10 µM (NCI-H522) | growth at 10 µM (M14) | growth at 10 µM (LOX IMVI) | growth at 10 µM (U-251) | growth at 10 µM (ACHN) | growth at 0.01 µM (NCI-H460) | growth at 0.1 µM (SNB-75 [4]) | growth at 10 µM (SR) | growth at 10 µM (SF-539) | growth at 1 µM (KM12) | growth at 10 µM (HCT-116) | growth at 1 µM (SF-268) | growth at 10 µM (SF-295) | also measured |
| --- | --- | --- | --- | --- | --- | --- | --- | --- | --- | --- | --- | --- | --- | --- | --- | --- | --- | --- | --- | --- | --- |
| CC(=O)Nc1cccc(-c2ccc(-c3ccnc(NC(=O)Nc4cc(C(F)(F)F)cc(C(F)(F)F)c4)n3)cn2)c1.Cl | 38.1% | 50.9% | 86% | 43.3% | 95% | -37.6% | 121% | 8.5% | 46.5% | 49.4% | -25.4% | 60.5% | 93% | 67% | 68% | 75.6% | -10% | 100% | 31% | 49% | growth at 10 µM (HOP-92): 72.4%; growth at 10 µM (HL-60(TB)): 60.1%; growth at 10 µM (SNB-75 [5]): 87.2%; growth at 10 µM (MOLT-4): 53.3%; growth at 10 µM (MDA-MB-435): 73.9%; GI50 (MDA-MB-468 [6]): 0.837 µM; pIC50 (MDA-MB-468 [6]): 6.08; LC50 (MDA-MB-468 [6]): 5.85 µM; TGI (MDA-MB-468 [6]): 2.35 µM; growth at 10 µM [7]: 120%; growth at 1 µM (SNB-75 [8]): 54%; growth at 10 µM (DU-145 [9]): 89.2%; growth at 10 µM (SN12C): 68%; growth at 10 µM (SNB-19): 50.5% |
| CC(=O)c1ccccc1-c1ccc(-c2ccnc(NC(=O)Nc3cc(N4CCOCC4)cc(C(F)(F)F)c3)n2)cn1 | 79.7% | 83.5% | 105% | 80.7% | 97% | -74.8% | -19.6% | 60.2% | 8.07% | 44.7% | 56.4% | 45.7% | 110% | 89% | 86.2% | 44.3% | 86% | 66% | 60% | 74.8% | growth at 10 µM (HL-60(TB)): 95.7%; growth at 10 µM (A549): 68%; growth at 10 µM (SNB-75 [5]): 8.55%; growth at 10 µM (MOLT-4): 87.1%; growth at 10 µM (MDA-MB-435): 82.8%; GI50 (MDA-MB-468 [6]): > 100 µM; pIC50 (MDA-MB-468 [6]): < 4.00; LC50 (MDA-MB-468 [6]): > 100 µM; TGI (MDA-MB-468 [6]): > 100 µM; growth at 10 µM [7]: 60.8%; growth at 1 µM (SNB-75 [8]): 36%; growth at 10 µM (DU-145 [9]): 45.3%; growth at 10 µM (SN12C): 52.3%; growth at 10 µM (SNB-19): 71.7% |
